Test results taken from ChEMBL document CHEMBL4689842, “EUbOPEN Chemogenomics Library wave 1” (2021).

Experiments:
Assay type in all cases: toxicity, cell-based
HEK-293T [1] = assay: Multiplex assay against HEK293T; details: human;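 for Population Tubulin-Different-Phenotype (%): share of the cells with healthy nuclei that show this phenotype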
How it was run: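 Values for tubulin, mitochondrial-mass and membrane-permeability phenotypes are per cents of cells with healthy nuclei. These cells were identified by CellPathfinder machine-learning gating of live cells that had been stained at seeding with Hoechst33342, BioTracker Green Microtubule Cytoskeleton Dye, MitoTracker Red and Annexin V Alexa Fluor 680 and imaged on a CQ1 microscope at 37°C and 5% CO2 after compound addition. The gating first set Hoechst high-intensity objects apart from normal cells, then split normal cells into healthy, pyknosed or fragmented nuclei, and pyknosed cells into mitotic or apoptotic.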

HEK-293T [2] = assay: Incucyte cell viability with HEK293T; details: human, 10 µM, compound concentration 10 uM; note: filed as whole numbers so only -1 and 0 and 1 occur
Fibroblast = assay: Incucyte cell viability with human fibroblast; details: 10 µM, compound concentration 10 uM; note: filed as whole numbers so only -1 and 0 and 1 occur
[3] = 12 h, 1 µM, compound concentration 1 uM, replicate 1
[4] = 12 h, 1 µM, compound concentration 1 uM, replicate 2
[5] = 12 h, 10 µM, compound concentration 10 uM, replicate 1
[6] = 12 h, 10 µM, compound concentration 10 uM, replicate 2
[7] = 24 h, 1 µM, compound concentration 1 uM, replicate 1
[8] = 24 h, 1 µM, compound concentration 1 uM, replicate 2
[9] = 24 h, 10 µM, compound concentration 10 uM, replicate 1
[10] = 24 h, 10 µM, compound concentration 10 uM, replicate 2
[11] = 48 h, 1 µM, compound concentration 1 uM, replicate 1
[12] = 48 h, 1 µM, compound concentration 1 uM, replicate 2
[13] = 48 h, 10 µM, compound concentration 10 uM, replicate 1
[14] = 48 h, 10 µM, compound concentration 10 uM, replicate 2
[15] = 0 h, replicate number 1, timepoint 0 hours
[16] = 6 h, replicate number 1, timepoint 6 hours
[17] = 12 h, replicate number 1, timepoint 12 hours
[18] = 18 h, replicate number 1, timepoint 18 hours
[19] = 24 h, replicate number 1, timepoint 24 hours

For `CCCCN(CC)c1nc(C)nc2c1c(C)cn2-c1c(C)cc(C)cc1C.Cl`, the “Population Apoptotic (%)” value (HEK-293T [1]; [3]) was 49%, the “Population Fragmented Nuclei (%)” value (HEK-293T [1]; [3]) was 15% and the “Population Healthy Nuclei (%)” value (HEK-293T [1]; [3]) was 45%. The “Population Hoechst High Intensity Objects (%)” value (HEK-293T [1]; [3]) was 16%, the “Population Membrane Permeable-Phenotype (%)” value (HEK-293T [1]; [3]) was 5% and the “Population Mitochondria Different-Phenotype (%)” value (HEK-293T [1]; [3]) was 79%. The “Population Mitotic Cells (%)” value (HEK-293T [1]; [3]) was 50%, the “Population Normal (%)” value (HEK-293T [1]; [3]) was 83% and the “Population Pyknosed Nuclei (%)” value (HEK-293T [1]; [3]) was 39%. For the same compound, the “Population Tubulin-Different-Phenotype (%)” value (HEK-293T [1]; [3]) was 32%, the “Total Cell Count” value (HEK-293T [1]; [3]) was 241 and the “Population Apoptotic (%)” value (HEK-293T [1]; [4]) was 11%. The “Population Fragmented Nuclei (%)” value (HEK-293T [1]; [4]) was 5%, the “Population Healthy Nuclei (%)” value (HEK-293T [1]; [4]) was 43% and the “Population Hoechst High Intensity Objects (%)” value (HEK-293T [1]; [4]) was 1%. For the same compound, the “Population Membrane Permeable-Phenotype (%)” value (HEK-293T [1]; [4]) was 6%, the “Population Mitochondria Different-Phenotype (%)” value (HEK-293T [1]; [4]) was 11% and the “Population Mitotic Cells (%)” value (HEK-293T [1]; [4]) was 88%. For the same compound, the “Population Normal (%)” value (HEK-293T [1]; [4]) was 98%, the “Population Pyknosed Nuclei (%)” value (HEK-293T [1]; [4]) was 51% and the “Population Tubulin-Different-Phenotype (%)” value (HEK-293T [1]; [4]) was 17%. For the same compound, the “Total Cell Count” value (HEK-293T [1]; [4]) was 240, the “Population Apoptotic (%)” value (HEK-293T [1]; [5]) was 59% and the “Population Fragmented Nuclei (%)” value (HEK-293T [1]; [5]) was 13%. For the same compound, the “Population Hoechst High Intensity Objects (%)” value (HEK-293T [1]; [5]) was 8%, the “Population Membrane Permeable-Phenotype (%)” value (HEK-293T [1]; [5]) was 1% and the “Population Mitochondria Different-Phenotype (%)” value (HEK-293T [1]; [5]) was 95%. The “Population Mitotic Cells (%)” value (HEK-293T [1]; [5]) was 40%, the “Population Normal (%)” value (HEK-293T [1]; [5]) was 91% and the “Population Pyknosed Nuclei (%)” value (HEK-293T [1]; [5]) was 49%. The “Population Tubulin-Different-Phenotype (%)” value (HEK-293T [1]; [5]) was 75%, the “Total Cell Count” value (HEK-293T [1]; [5]) was 236 and the “Population Apoptotic (%)” value (HEK-293T [1]; [6]) was 27%. For the same compound, the “Population Fragmented Nuclei (%)” value (HEK-293T [1]; [6]) was 7%, the “Population Healthy Nuclei (%)” value (HEK-293T [1]; [6]) was 37% and the “Population Hoechst High Intensity Objects (%)” value (HEK-293T [1]; [6]) was 7%. The “Population Membrane Permeable-Phenotype (%)” value (HEK-293T [1]; [6]) was 6%, the “Population Mitochondria Different-Phenotype (%)” value (HEK-293T [1]; [6]) was 68% and the “Population Mitotic Cells (%)” value (HEK-293T [1]; [6]) was 72%. The “Population Normal (%)” value (HEK-293T [1]; [6]) was 92%, the “Population Pyknosed Nuclei (%)” value (HEK-293T [1]; [6]) was 54% and the “Population Tubulin-Different-Phenotype (%)” value (HEK-293T [1]; [6]) was 60%. For the same compound, the “Total Cell Count” value (HEK-293T [1]; [6]) was 211, the “Population Apoptotic (%)” value (HEK-293T [1]; [7]) was 48% and the “Population Fragmented Nuclei (%)” value (HEK-293T [1]; [7]) was 16%. The “Population Healthy Nuclei (%)” value (HEK-293T [1]; [7]) was 41%, the “Population Hoechst High Intensity Objects (%)” value (HEK-293T [1]; [7]) was 13% and the “Population Membrane Permeable-Phenotype (%)” value (HEK-293T [1]; [7]) was 4%. The “Population Mitochondria Different-Phenotype (%)” value (HEK-293T [1]; [7]) was 61%, the “Population Mitotic Cells (%)” value (HEK-293T [1]; [7]) was 51% and the “Population Normal (%)” value (HEK-293T [1]; [7]) was 86%. For the same compound, the “Population Pyknosed Nuclei (%)” value (HEK-293T [1]; [7]) was 42%, the “Population Tubulin-Different-Phenotype (%)” value (HEK-293T [1]; [7]) was 36% and the “Total Cell Count” value (HEK-293T [1]; [7]) was 247. For the same compound, the “Population Apoptotic (%)” value (HEK-293T [1]; [8]) was 15%, the “Population Fragmented Nuclei (%)” value (HEK-293T [1]; [8]) was 4% and the “Population Healthy Nuclei (%)” value (HEK-293T [1]; [8]) was 61%. For the same compound, the “Population Hoechst High Intensity Objects (%)” value (HEK-293T [1]; [8]) was 1%, the “Population Membrane Permeable-Phenotype (%)” value (HEK-293T [1]; [8]) was 9% and the “Population Mitochondria Different-Phenotype (%)” value (HEK-293T [1]; [8]) was 13%. The “Population Mitotic Cells (%)” value (HEK-293T [1]; [8]) was 84%, the “Population Normal (%)” value (HEK-293T [1]; [8]) was 98% and the “Population Pyknosed Nuclei (%)” value (HEK-293T [1]; [8]) was 33%. For the same compound, the “Population Tubulin-Different-Phenotype (%)” value (HEK-293T [1]; [8]) was 21%, the “Total Cell Count” value (HEK-293T [1]; [8]) was 308 and the “Population Apoptotic (%)” value (HEK-293T [1]; [9]) was 64%. The “Population Fragmented Nuclei (%)” value (HEK-293T [1]; [9]) was 10%, the “Population Hoechst High Intensity Objects (%)” value (HEK-293T [1]; [9]) was 9% and the “Population Membrane Permeable-Phenotype (%)” value (HEK-293T [1]; [9]) was 1%. For the same compound, the “Population Mitochondria Different-Phenotype (%)” value (HEK-293T [1]; [9]) was 95%, the “Population Mitotic Cells (%)” value (HEK-293T [1]; [9]) was 35% and the “Population Normal (%)” value (HEK-293T [1]; [9]) was 90%. For the same compound, the “Population Pyknosed Nuclei (%)” value (HEK-293T [1]; [9]) was 37%, the “Population Tubulin-Different-Phenotype (%)” value (HEK-293T [1]; [9]) was 89% and the “Population Apoptotic (%)” value (HEK-293T [1]; [10]) was 29%. For the same compound, the “Population Fragmented Nuclei (%)” value (HEK-293T [1]; [10]) was 4%, the “Population Healthy Nuclei (%)” value (HEK-293T [1]; [10]) was 51% and the “Population Hoechst High Intensity Objects (%)” value (HEK-293T [1]; [10]) was 6%. For the same compound, the “Population Membrane Permeable-Phenotype (%)” value (HEK-293T [1]; [10]) was 4%, the “Population Mitochondria Different-Phenotype (%)” value (HEK-293T [1]; [10]) was 73% and the “Population Mitotic Cells (%)” value (HEK-293T [1]; [10]) was 70%. The “Population Normal (%)” value (HEK-293T [1]; [10]) was 93%, the “Population Pyknosed Nuclei (%)” value (HEK-293T [1]; [10]) was 44% and the “Population Tubulin-Different-Phenotype (%)” value (HEK-293T [1]; [10]) was 81%. For the same compound, the “Total Cell Count” value (HEK-293T [1]; [10]) was 231, the “Population Apoptotic (%)” value (HEK-293T [1]; [11]) was 43% and the “Population Fragmented Nuclei (%)” value (HEK-293T [1]; [11]) was 20%. For the same compound, the “Population Healthy Nuclei (%)” value (HEK-293T [1]; [11]) was 46%, the “Population Hoechst High Intensity Objects (%)” value (HEK-293T [1]; [11]) was 12% and the “Population Membrane Permeable-Phenotype (%)” value (HEK-293T [1]; [11]) was 2%. The “Population Mitochondria Different-Phenotype (%)” value (HEK-293T [1]; [11]) was 26%, the “Population Mitotic Cells (%)” value (HEK-293T [1]; [11]) was 56% and the “Population Normal (%)” value (HEK-293T [1]; [11]) was 87%. The “Population Pyknosed Nuclei (%)” value (HEK-293T [1]; [11]) was 32%, the “Population Tubulin-Different-Phenotype (%)” value (HEK-293T [1]; [11]) was 22% and the “Total Cell Count” value (HEK-293T [1]; [11]) was 315. The “Population Apoptotic (%)” value (HEK-293T [1]; [12]) was 15%, the “Population Fragmented Nuclei (%)” value (HEK-293T [1]; [12]) was 7% and the “Population Healthy Nuclei (%)” value (HEK-293T [1]; [12]) was 82%. The “Population Hoechst High Intensity Objects (%)” value (HEK-293T [1]; [12]) was 3%, the “Population Membrane Permeable-Phenotype (%)” value (HEK-293T [1]; [12]) was 4% and the “Population Mitochondria Different-Phenotype (%)” value (HEK-293T [1]; [12]) was 8%. The “Population Mitotic Cells (%)” value (HEK-293T [1]; [12]) was 84%, the “Population Normal (%)” value (HEK-293T [1]; [12]) was 96% and the “Population Pyknosed Nuclei (%)” value (HEK-293T [1]; [12]) was 10%. The “Population Tubulin-Different-Phenotype (%)” value (HEK-293T [1]; [12]) was 17%, the “Total Cell Count” value (HEK-293T [1]; [12]) was 539 and the “Population Apoptotic (%)” value (HEK-293T [1]; [13]) was 49%. For the same compound, the “Population Fragmented Nuclei (%)” value (HEK-293T [1]; [13]) was 13%, the “Population Healthy Nuclei (%)” value (HEK-293T [1]; [13]) was 67% and the “Population Hoechst High Intensity Objects (%)” value (HEK-293T [1]; [13]) was 9%. For the same compound, the “Population Membrane Permeable-Phenotype (%)” value (HEK-293T [1]; [13]) was 3%, the “Population Mitochondria Different-Phenotype (%)” value (HEK-293T [1]; [13]) was 74% and the “Population Mitotic Cells (%)” value (HEK-293T [1]; [13]) was 50%. For the same compound, the “Population Normal (%)” value (HEK-293T [1]; [13]) was 90%, the “Population Pyknosed Nuclei (%)” value (HEK-293T [1]; [13]) was 19% and the “Population Tubulin-Different-Phenotype (%)” value (HEK-293T [1]; [13]) was 70%. The “Total Cell Count” value (HEK-293T [1]; [13]) was 365, the “Population Apoptotic (%)” value (HEK-293T [1]; [14]) was 36% and the “Population Fragmented Nuclei (%)” value (HEK-293T [1]; [14]) was 7%. The “Population Healthy Nuclei (%)” value (HEK-293T [1]; [14]) was 74%, the “Population Hoechst High Intensity Objects (%)” value (HEK-293T [1]; [14]) was 2% and the “Population Membrane Permeable-Phenotype (%)” value (HEK-293T [1]; [14]) was 0%. The “Population Mitochondria Different-Phenotype (%)” value (HEK-293T [1]; [14]) was 54%, the “Population Mitotic Cells (%)” value (HEK-293T [1]; [14]) was 63% and the “Population Normal (%)” value (HEK-293T [1]; [14]) was 97%. For the same compound, the “Population Pyknosed Nuclei (%)” value (HEK-293T [1]; [14]) was 18%, the “Population Tubulin-Different-Phenotype (%)” value (HEK-293T [1]; [14]) was 67% and the “Total Cell Count” value (HEK-293T [1]; [14]) was 337. The “Growth Rate” value (HEK-293T [2]; [15]) was 0, the “Growth Rate” value (HEK-293T [2]; [16]) was 0 and the “Growth Rate” value (HEK-293T [2]; [17]) was 0. For the same compound, the “Growth Rate” value (HEK-293T [2]; [18]) was 0, the “Growth Rate” value (HEK-293T [2]; [19]) was 0 and the “Growth Rate” value (Fibroblast; [15]) was 1. The “Growth Rate” value (Fibroblast; [16]) was 0, the “Growth Rate” value (Fibroblast; [17]) was 0 and the “Growth Rate” value (Fibroblast; [18]) was 0. For the same compound, the “Growth Rate” value (Fibroblast; [19]) was 0.
